Data published in article PMC4196235 (mBio, 2014).
In brackets after ≈: the same amount, converted by molar mass.

Tests used:
[1] = tested on: mitochondrial A1555G mutant hybrid ribosomes; assay: ribosomal damage index, mitochondrial A1555G mutant hybrid; type: biochemical, Homo sapiens; details: 1/IC50 × misreading at IC50/misreading in the absence of the drug × 100
Procedure, shortened: (§1)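 Misreading gain-of-function assay: firefly luciferase mRNA with His245 CAC replaced by near-cognate Arg245 CGC, alongside wild-type firefly mRNA, translated in vitro with renilla luciferase mRNA as internal control. Misreading is the mutant firefly/renilla ratio relative to the wild-type firefly/renilla ratio.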

[2] = tested on: Escherichia coli isolates; assay: MIC by broth microdilution, clinical isolates; type: cell-based
Procedure, shortened: (§2)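 Clinical isolates from a university diagnostic microbiology department. MIC determined by broth microdilution in microtiter plates, incubated overnight.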

[3] = tested on: recombinant bacterial ribosomes with point mutation G1491C in the A site; assay: cell-free ribosomal translation assay, G1491C mutant; type: biochemical, Mycobacterium smegmatis
Procedure, shortened: (§3)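 Purified 70S hybrid ribosomes, wild-type or carrying the single A-site point mutation, came from M. smegmatis strains with a single rRNA operon. Each was translated with firefly luciferase mRNA, 40% (vol/vol) M. smegmatis S100 extract, amino acids, 0.4 mg/ml tRNAs and S30 premix energy, plus serially diluted test compound, for 35 min at 37°C. Luciferase luminescence gave IC50s (triplicate means ± SD), expressed as mutant/wild-type IC50 ratio.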

[4] = tested on: hybrid bacterial ribosomes carrying the mitochondrial A site; assay: cell-free translation assay, mitochondrial hybrid ribosomes; type: biochemical, Homo sapiens; details: firefly luciferase synthesis, mean ± SD, triplicate
Procedure, shortened: (§4)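 Hybrid 70S ribosomes purified from recombinant Mycobacterium smegmatis strains derived from a ΔrrnB single-rRNA-operon strain. Reactions contained 0.25 µM ribosomes, 4 µg firefly luciferase mRNA, 40% (vol/vol) M. smegmatis S100 extract, 200 µM amino acids and 0.4 mg/ml tRNAs, with S30 premix as energy source. Serially diluted test compound added; 37°C for 35 min, stopped on ice. Luciferase luminescence read; IC50 from dose-response curves; mean ± SD, triplicate.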

[5] = tested on: Staphylococcus aureus (MRSA) isolates; assay: MIC by broth microdilution, clinical isolates; type: cell-based
Procedure, shortened: as §2

[6] = tested on: hybrid bacterial ribosomes carrying the mitochondrial mutant A1555G deafness A site; assay: cell-free translation assay, mitochondrial deafness hybrid ribosomes; type: biochemical, Homo sapiens; details: firefly luciferase synthesis, mean ± SD, triplicate
Procedure, shortened: as §4

[7] = tested on: rabbit reticulocyte ribosomes; assay: in vitro translation in rabbit reticulocyte lysate; type: biochemical; details: firefly luciferase synthesis, mean ± SD, triplicate
Procedure, shortened: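 Cell-free translation in rabbit reticulocyte lysate with firefly luciferase mRNA and serially diluted test compound. Incubated 37°C for 35 min, stopped on ice, then luciferase luminescence measured. IC50 is the concentration halving functional luciferase synthesis, taken from dose-response curves; mean ± SD, triplicate.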

[8] = tested on: mitochondrial hybrid ribosomes; assay: ribosomal damage index; type: biochemical, Homo sapiens; details: 1/IC50 × misreading at IC50/misreading in the absence of the drug × 100
Procedure, shortened: as §1

[9] = tested on: rabbit reticulocyte ribosomes; assay: ribosomal damage index, native cytosolic eukaryotic ribosomes; type: biochemical; details: 1/IC50 × misreading at IC50/misreading in the absence of the drug × 100
Procedure, shortened: as §1

[10] = tested on: recombinant bacterial ribosomes with point mutation A1408G in the A site; assay: cell-free ribosomal translation assay, A1408G mutant; type: biochemical, Mycobacterium smegmatis
Procedure, shortened: as §3

S. aureus MRSA AG041 = assay: neutropenic murine model of Staphylococcus aureus septicemia; type: in vivo; details: at the highest dose tested; subcutaneous (Fig. 2C and F)
[11] = tested on: hybrid bacterial ribosomes carrying the cytoplasmic A site; assay: cell-free translation assay, cytosolic hybrid ribosomes; type: biochemical, Homo sapiens; details: firefly luciferase synthesis, mean ± SD, triplicate
Procedure, shortened: as §4

[12] = tested on: cytosolic hybrid ribosomes; assay: ribosomal damage index, cytosolic hybrid; type: biochemical, Homo sapiens; details: 1/IC50 × misreading at IC50/misreading in the absence of the drug × 100
Procedure, shortened: as §1

outer hair cells = assay: quantification of outer hair cell loss in cochlear surface preparations; type: in vivo; details: guinea pig, 140 mg/kg, 14 days
Procedure, shortened: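 Guinea pigs dosed subcutaneously once daily for 14 days. After the final ABR (3 weeks post-treatment), cochleae were split into apical, middle and basal segments. Segments were permeabilized in 3% Triton X-100 for 30 min at RT, washed in PBS and stained with rhodamine phalloidin (1:100) for 1 h at RT. Consecutive 0.19-mm fields from the apex were scored blind for missing outer hair cells against a normative database.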

[13] = general toxicity in the guinea pig chronic ototoxicity study; type: in vivo
Procedure, shortened: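 Male Hartley guinea pigs, about 200 g initially, acclimated 1 week. […] Animals were followed for death and body weight through the study, which included ABR testing before treatment and 3 weeks after treatment ended.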

## NC[C@@H]1O[C@H](O[C@H]2[C@@H](O)[C@H](O[C@@H]3[C@@H](O)[C@H](N)C[C@H](N)[C@H]3O[C@H]3O[C@H](CO)[C@@H](O)[C@H](O)[C@H]3N)O[C@@H]2CO)[C@H](N)[C@@H](O)[C@@H]1O [Paromomycin]
[1]
  Ribosomal damage index: Mitochondrial mutant A1555G: 125.0
[2]; E. coli clinical isolate AG 001
  MIC: 16 to 32 µg/mL (≈ 26 to 52 µM)
[2]; E. coli clinical isolate AG 002
  MIC: 8 to 16 µg/mL (≈ 13 to 26 µM)
[2]; E. coli clinical isolate AG 003
  MIC: 8 to 16 µg/mL (≈ 13 to 26 µM)
[2]; E. coli clinical isolate AG 055
  MIC: 8 to 16 µg/mL (≈ 13 to 26 µM)
[3]
  ratio of the IC50 for the C1491 mutant ribosomes to the IC50 for the wild-type ribosomes: 520
[4]
  IC50 with eukaryotic A sites in the ribosome: Mitochondrial wild-type: 50.66 ± 13.33 µg/mL
[5]; S. aureus (MRSA) clinical isolate AG 038
  MIC: 4 µg/mL (≈ 6.5 µM)
[5]; S. aureus (MRSA) clinical isolate AG 039
  MIC: > 256 µg/mL
[5]; S. aureus (MRSA) clinical isolate AG 042
  MIC: > 256 µg/mL
[5]; S. aureus (MRSA) clinical isolate AG 044
  MIC: 4 to 8 µg/mL (≈ 6.5 to 13 µM)
[5]; S. aureus (MRSA) clinical isolate AG 045
  MIC: 4 µg/mL (≈ 6.5 µM)
[6]
  IC50 with eukaryotic A sites in the ribosome: Mitochondrial mutant A1555G: 5.77 ± 2.32 µg/mL
[7]
  IC50 with eukaryotic A sites in the ribosome: Rabbit reticulocytes: 9.55 ± 4.94 µg/mL
[8]
  Ribosomal damage index: Mitochondrial wild-type: 5.0
[9]
  Ribosomal damage index: Rabbit ribosomes: 120.0
[10]
  ratio of the IC50 for the G1408 mutant ribosomes to the IC50 for the wild-type ribosomes: 13
S. aureus MRSA AG041
  bacterial burden in the kidney: below detectable limits
[11]
  IC50 with eukaryotic A sites in the ribosome: Cytosolic wild-type: 9.89 ± 2.73 µg/mL
[12]
  Ribosomal damage index: Cytosolic wild-type: 40.0

## NCC1OC(OC2C(CO)OC(OC3C(O)C(N)CC(N)C3OC3OC(CO)C(OCCCc4ccccc4)C(O)C3N)C2O)C(N)C(O)C1O (stereo not shown) [4′-O-(3-Phenylpropyl) paromomycin]
[4]
  IC50 with eukaryotic A sites in the ribosome: Mitochondrial wild-type: 49.85 ± 15.39 µg/mL
[6]
  IC50 with eukaryotic A sites in the ribosome: Mitochondrial mutant A1555G: 105.68 ± 39.23 µg/mL
[11]
  IC50 with eukaryotic A sites in the ribosome: Cytosolic wild-type: 268.57 ± 54.97 µg/mL

## NC[C@@H]1O[C@H](O[C@H]2[C@@H](O)[C@H](O[C@@H]3[C@@H](O)[C@H](N)C[C@H](N)[C@H]3O[C@H]3O[C@@H]4CO[C@@H](CCc5ccccc5)O[C@H]4[C@H](O)[C@H]3N)O[C@@H]2CO)[C@H](N)[C@@H](O)[C@@H]1O [4′,6′-O-(3-Phenylpropylidene) paromomycin]
[4]
  IC50 with eukaryotic A sites in the ribosome: Mitochondrial wild-type: 305.7 ± 74.1 µg/mL
[6]
  IC50 with eukaryotic A sites in the ribosome: Mitochondrial mutant A1555G: 126.9 ± 54.4 µg/mL
[11]
  IC50 with eukaryotic A sites in the ribosome: Cytosolic wild-type: 150.5 ± 28.0 µg/mL

## CNC(C)C1CCC(N)C(OC2C(N)CC(N)C(OC3OCC(C)(O)C(NC)C3O)C2O)O1 (stereo not shown) [Gentamicin]
Outer hair cells
  loss of outer hair cells in cochleae: steep rise of hair cell loss from the middle cochlea to complete loss at the base
Outer hair cells; listed as gentamicin
  loss of outer hair cells in cochleae: extensive loss of outer hair cells
[13]; doses below 160 mg/kg
  signs of general toxicity: significant weight loss
[13]; doses exceeding 160 mg/kg
  signs of general toxicity: death

## NC[C@@H]1O[C@H](O[C@H]2[C@@H](O)[C@H](O[C@@H]3[C@@H](O)[C@H](N)C[C@H](N)[C@H]3O[C@H]3O[C@H](CO)C[C@H](O)[C@H]3N)O[C@@H]2CO)[C@H](N)[C@@H](O)[C@@H]1O [4′ Deoxy paromomycin]
[4]
  IC50 with eukaryotic A sites in the ribosome: Mitochondrial wild-type: 74.1 ± 12.4 µg/mL
[6]
  IC50 with eukaryotic A sites in the ribosome: Mitochondrial mutant A1555G: 24.2 ± 10.5 µg/mL
[7]
  IC50 with eukaryotic A sites in the ribosome: Rabbit reticulocytes: 17.3 ± 4.2 µg/mL
[11]
  IC50 with eukaryotic A sites in the ribosome: Cytosolic wild-type: 28.4 ± 13.8 µg/mL
